The record followed here is ChEMBL document CHEMBL3232847, “Discovery of 6-phenylpyrimido[4,5-b][1,4]oxazines as potent and selective acyl CoA:diacylglycerol acyltransferase 1 (DGAT1) inhibitors with in vivo efficacy in rodents” (J Med Chem, 2014).

Calls of active or inactive are those of the source. The rule behind the calls is not given here. Bounds are passed on as bounds.

A short description of data set [1]: Inhibition of rat small intestine microsomal MGAT by TLC technique in presence of monoacylglycerol and [14C] palmitoyl CoA. The data set is classed as microsomes.
Data set [2] in a line: Inhibition of mouse liver microsomal GPAT by TLC technique in presence of glycerol-3-phosphate and [14C] palmitoyl CoA. (In general: Liver microsomes are vesicles of endoplasmic reticulum, rich in cytochrome P450 enzymes.)
The next data set deals with Mus musculus. Nature of the data set: Reduction in plasma triglyceride level in C57BL/6J mouse at 0.1 mg/kg, po treated 30 mins prior to olive oil administration measured 3 hrs post olive oil administration relative to vehicle-treated control. Format: functional. Details: scale not given: the % may be the effect or the level left. Put shortly: (§1)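 Animals received vehicle or compound by oral gavage, then olive oil (5 mL/kg) by oral gavage 30 min later. Plasma triglycerides were measured before dosing and 3 h after the oil. The read-out was the change in TG from pre-dose, compared with vehicle-treated animals.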

Data set [3] deals with T1, Sterol O-acyltransferase 2 (Homo sapiens, UniProt O75908).
T1 sequence (O75908 whole entry): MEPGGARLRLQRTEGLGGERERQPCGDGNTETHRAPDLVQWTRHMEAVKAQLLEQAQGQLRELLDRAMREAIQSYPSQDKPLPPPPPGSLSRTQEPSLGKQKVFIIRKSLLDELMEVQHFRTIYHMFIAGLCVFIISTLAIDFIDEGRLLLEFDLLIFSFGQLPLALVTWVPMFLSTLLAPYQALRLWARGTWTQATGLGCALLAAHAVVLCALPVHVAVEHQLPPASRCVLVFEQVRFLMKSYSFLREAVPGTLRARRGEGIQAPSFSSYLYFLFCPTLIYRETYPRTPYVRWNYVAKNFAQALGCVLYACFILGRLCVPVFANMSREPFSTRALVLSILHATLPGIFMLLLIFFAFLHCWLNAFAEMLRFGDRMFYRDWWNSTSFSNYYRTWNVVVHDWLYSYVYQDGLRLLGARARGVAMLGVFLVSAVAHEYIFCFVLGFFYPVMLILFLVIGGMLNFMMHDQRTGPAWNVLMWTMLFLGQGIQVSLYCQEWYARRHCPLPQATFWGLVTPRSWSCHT
Description: Inhibition of human full-length flag-tagged ACAT2 expressed in baculovirus infected insect cells using [14C]palmitoyl CoA as substrate after 10 mins by scintillation counting.

Data set [4] concerns the target T2, Voltage-gated inwardly rectifying potassium channel KCNH2 (Homo sapiens, UniProt Q12809). Description: Inhibition of human ERG up to 5 uM by patch clamp assay. In general terms: In patch-clamp work, channel activity is measured electrically.
Data set [5] in a line: Half life in Sprague-Dawley rat at 0.7 mg/kg, iv. Format: ADME, organism-based. Details: dose 0.7 mg/kg, route intravenous. To be noted: in vivo.
The nature of data set [6]: AUC in Sprague-Dawley rat at 5 mg/kg, po. Format: ADME, organism-based. Details: dose 5 mg/kg, route oral. The following applies: plasma.
A short description of data set [7]: Oral bioavailability in Sprague-Dawley rat at 5 mg/kg. Format: ADME, organism-based. To be noted: in vivo.
Data set [8] can be described thus: AUC in beagle dog at 2 mg/kg, po. The data set is classed as ADME, organism-based, Canis lupus familiaris. Details: dose 2 mg/kg, route oral. To be noted: plasma.
Data set [9] can be described thus: Oral bioavailability in beagle dog at 2 mg/kg. The data set is classed as ADME, organism-based, Canis lupus familiaris. The following applies: in vivo.
Data set [10] has as its system Rattus norvegicus. Description: Toxicity in Sprague-Dawley rat assessed as change in clinical parameters at 10 mg/kg, po qd by 14-day multiple-dose toxicity study. The data set is classed as organism-based. On the set-up: dose 10 mg/kg, route oral. The following applies: in vivo. A digest of the protocol: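 Sprague−Dawley rats were dosed po once daily for 14 days. Clinical and histopathological findings were assessed, and plasma AUC was recorded for each dose.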

A short description of data set [11]: AUC in Sprague-Dawley rat at 10 mg/kg, po qd. Format: ADME, organism-based. Details: dose 10 mg/kg, route oral. The following applies: plasma. A digest of the protocol:
(§2)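 Sprague-Dawley rats dosed orally once daily for 14 days in a multiple-dose toxicity study at 10, 30 or 100 mg/kg. Plasma exposure was reported as AUC, and clinical and histopathological findings were recorded.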

The nature of data set [12]: AUC in Sprague-Dawley rat at 30 mg/kg, po qd. Format: ADME, organism-based. On the set-up: dose 30 mg/kg, route oral. The following applies: plasma. Put shortly: as §2
The subject of data set [13] is Cynomolgus monkey. Description: Toxicity in cynomolgus monkey assessed as elevation of AST level at 10 to 30 mg/kg/day, po qd by 21-day multiple-dose toxicity study relative to control. The following applies: in vivo. Details: route oral. Format: organism-based, Macaca fascicularis. Put shortly:
(§3)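 Cynomolgus monkeys were dosed po once daily at 10 and 30 mg/kg for 21 days. ALT and AST levels, QTc intervals, and clinical and histopathological findings were assessed, and plasma AUC was recorded for each dose.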

Data set [14] relates to Cynomolgus monkey. Description: Toxicity in cynomolgus monkey assessed as elevation of prolongation of QTc interval at 10 to 30 mg/kg/day, po qd by 21-day multiple-dose toxicity study relative to control. To be noted: in vivo. The data set is classed as organism-based, Macaca fascicularis. On the set-up: route oral. Put shortly: as §3
A short description of data set [15]: AUC in cynomolgus monkey at 30 mg/kg/day, po qd. Format: ADME, organism-based, Macaca fascicularis. On the set-up: route oral. The following applies: plasma. A digest of the protocol: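 Cynomolgus monkeys dosed orally once daily at 10 or 30 mg/kg for 21 days in a multiple-dose toxicity study. Plasma AUC was reported, with ALT/AST levels, QTc intervals and clinical and histopathological findings monitored.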

A short description of data set [16]: Clearance in beagle dog at 0.5 mg/kg, iv. The following applies: in vivo. Details: dose 0.5 mg/kg, route intravenous. Format: ADME, organism-based, Canis lupus familiaris.
The nature of data set [17]: Volume of distribution at steady state in beagle dog at 0.5 mg/kg, iv. The data set is classed as ADME, organism-based, Canis lupus familiaris. Details: dose 0.5 mg/kg, route intravenous. To be noted: in vivo, read-out: Vdss.
Data set [18] can be described thus: Half life in beagle dog at 0.5 mg/kg, iv. The following applies: in vivo. On the set-up: dose 0.5 mg/kg, route intravenous. Format: ADME, organism-based, Canis lupus familiaris.
Data set [19] can be described thus: AUC in beagle dog at 5 mg/kg, po. The data set is classed as ADME, organism-based, Canis lupus familiaris. Details: dose 5 mg/kg, route oral. To be noted: plasma.
Data set [20] can be described thus: Volume of distribution at steady state in rhesus monkey at 0.2 mg/kg, iv. The data set is classed as ADME, organism-based, Macaca mulatta. Details: dose 0.2 mg/kg, route intravenous. The following applies: in vivo, read-out: Vdss.
In data set [21] the test system is Rattus norvegicus. Nature of the data set: Reduction in plasma triglyceride level in Sprague-Dawley rat at 0.1 mg/kg, po treated 30 mins prior to olive oil administration measured 3 hrs post olive oil administration relative to vehicle-treated control. Format: functional. On the set-up: scale not given: the % may be the effect or the level left. A digest of the protocol: as §1

Data set [22] has as its system Rattus norvegicus. Nature of the data set: Reduction in plasma triglyceride level in po dosed Sprague-Dawley rat compound treated 30 mins prior to olive oil administration measured 3 hrs post olive oil administration relative to vehicle-treated control. Format: functional, organism-based. Put shortly:
as §1

Data set [23] has as its target T2, Voltage-gated inwardly rectifying potassium channel KCNH2. Description: Inhibition of human ERG by patch clamp assay.
A short description of data set [24]: AUC in cynomolgus monkey at 100 mg/kg, po administered as single dose relative to control. Details: dose 100 mg/kg, route oral. To be noted: plasma. Format: ADME, organism-based, Macaca fascicularis. A digest of the protocol: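 Cynomolgus monkeys received a single oral dose of 100 mg/kg. Plasma AUC was recorded alongside plasma liver enzymes ALT and AST.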

The nature of data set [25]: Drug metabolism in Sprague-Dawley rat liver S9 fraction assessed as 2-hydroxy compound formation by MS/MS analysis. Format: ADME, subcellular.
For data set [26], the species on record is Rattus norvegicus. Nature of the data set: Inhibition of rat small intestine microsomal MGAT up to 10 uM by TLC technique in presence of monoacylglycerol and [14C] palmitoyl CoA. Format: microsomes.

T2 sequence (Q12809 whole entry): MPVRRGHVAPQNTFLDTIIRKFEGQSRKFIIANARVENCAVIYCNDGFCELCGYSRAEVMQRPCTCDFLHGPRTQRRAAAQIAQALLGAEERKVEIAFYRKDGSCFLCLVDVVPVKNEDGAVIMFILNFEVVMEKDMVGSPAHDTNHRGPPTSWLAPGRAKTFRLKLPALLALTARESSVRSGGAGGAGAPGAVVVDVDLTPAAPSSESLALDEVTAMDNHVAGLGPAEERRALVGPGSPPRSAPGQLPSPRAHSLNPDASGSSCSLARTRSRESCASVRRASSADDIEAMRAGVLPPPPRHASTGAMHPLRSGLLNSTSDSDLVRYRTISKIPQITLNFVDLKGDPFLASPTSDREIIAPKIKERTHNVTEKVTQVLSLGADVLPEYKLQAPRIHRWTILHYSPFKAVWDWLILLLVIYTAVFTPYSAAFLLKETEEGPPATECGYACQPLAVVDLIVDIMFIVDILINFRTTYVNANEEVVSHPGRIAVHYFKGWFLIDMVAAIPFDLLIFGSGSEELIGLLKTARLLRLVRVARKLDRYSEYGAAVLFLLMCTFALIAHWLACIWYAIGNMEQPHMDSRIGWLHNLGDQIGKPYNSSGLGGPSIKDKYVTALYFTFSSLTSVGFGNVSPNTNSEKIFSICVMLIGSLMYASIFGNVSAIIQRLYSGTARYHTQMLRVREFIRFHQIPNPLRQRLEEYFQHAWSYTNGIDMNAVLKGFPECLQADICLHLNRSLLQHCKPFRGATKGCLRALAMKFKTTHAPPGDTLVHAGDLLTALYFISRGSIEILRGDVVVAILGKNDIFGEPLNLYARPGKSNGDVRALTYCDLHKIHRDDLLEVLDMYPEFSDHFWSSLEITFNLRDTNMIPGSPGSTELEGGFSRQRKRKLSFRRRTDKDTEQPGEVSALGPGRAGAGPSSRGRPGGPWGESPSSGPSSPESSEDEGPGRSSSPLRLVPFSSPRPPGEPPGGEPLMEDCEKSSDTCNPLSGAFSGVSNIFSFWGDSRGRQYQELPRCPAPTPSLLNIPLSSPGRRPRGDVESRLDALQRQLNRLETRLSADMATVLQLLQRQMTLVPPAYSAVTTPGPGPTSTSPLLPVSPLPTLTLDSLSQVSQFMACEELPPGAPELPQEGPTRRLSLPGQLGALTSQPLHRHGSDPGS

With `CC1(C)Oc2nc(C(F)(F)F)nc(N)c2N=C1c1ccc2c(c1)CC[C@]21CC[C@@H](CC(=O)O)CC1`, the IC50 in [1], in [2] and in data set [3] was more than 10 µM in each case. Besides, the Activity was 99.7% in the data set with Mus musculus, “Non-toxic” in the data set on Rattus norvegicus [10], “Non-toxic” with Cynomolgus monkey [13] and “Non-toxic” in the data set with Cynomolgus monkey [14]. For the same compound, the “inhibition (INH)” value in data set [4] is reported as “Not Active”. In data set [5], the half-life – broadly, the time in which the quantity being followed falls by half – was 3.7 h. The AUC (in general, concentration integrated over time) amounted to 22900 ng·h/mL in data set [6]; 3180 ng·h/mL in data set [8]; 11 µM·h in [11]; 78 µM·h in data set [12]; 2560 µM·h in data set [15]. Moreover, the bioavailability – broadly, dose-corrected exposure relative to a reference, in per cent – in data set [7] was 98%; in [9], 22%.
Take `CC1(C)Oc2ncnc(N)c2N=C1c1ccc([C@H]2CC[C@H](CC(=O)O)CC2)cc1`: in [16], the clearance – broadly, the rate of elimination divided by the concentration – was 11 mL/min/kg. In addition, the Vd in data set [17] turned out to be 1.9 L/kg; in [20], 0.46 L/kg. For the same compound, the half-life in data set [18] was 2.4 h. Moreover, the AUC in [19] came to 4720 ng·h/mL; in [24], 1420 µM·h. For the same compound, the results for the Activity with Rattus norvegicus [21] and in the data set with Rattus norvegicus [22] were 68% and “Dose-dependent effect”, respectively. In addition, the IC50 (as a rule, the point on the concentration scale where inhibition reaches its midpoint) in data set [23] was more than 10 µM. In addition, the Drug metabolism result in [25] was “metabolite_detected”. Also, in the data set filed under Rattus norvegicus [26], the inhibition result is “inactive”.
